Test results reported in ChEMBL document CHEMBL4842350, “Discovery of a Novel Bromodomain and Extra Terminal Domain (BET) Protein Inhibitor, I-BET282E, Suitable for Clinical Progression” (J Med Chem, 2021).

Columns and labels:
[1] = Passive permeability in MDCK cells; assay type: ADME, cell-based, Canis lupus familiaris; conditions: dog, read-out: permeability
[2] = target: Cytochrome P450 2C9 (Homo sapiens, UniProt P11712)
[3] = Tmax in Beagle dog at 5 mg/kg, po measured upto 24 hrs by HPLC-MS/MS analysis; assay type: ADME, organism-based, Canis lupus familiaris; conditions: in vivo
In short: (§1)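 Oral suspension in 1% (w/v) hydroxypropylmethyl cellulose in water; male rats (n = 3) and male dogs (n = 4). AUC taken from 0 h to last quantifiable time point; Cmax is maximum observed plasma concentration; Tmax reported as median. Mean ± SD.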

[4] = target: T1, Cytochrome P450 3A4 (Homo sapiens, UniProt P08684); assay: Inhibition of recombinant human CYP3A4 expressed in Escherichia coli using VG as probe substrate incubated for 15 to 60 mins by fluorometric assay; assay type: ADME
T1 sequence (P08684 whole entry): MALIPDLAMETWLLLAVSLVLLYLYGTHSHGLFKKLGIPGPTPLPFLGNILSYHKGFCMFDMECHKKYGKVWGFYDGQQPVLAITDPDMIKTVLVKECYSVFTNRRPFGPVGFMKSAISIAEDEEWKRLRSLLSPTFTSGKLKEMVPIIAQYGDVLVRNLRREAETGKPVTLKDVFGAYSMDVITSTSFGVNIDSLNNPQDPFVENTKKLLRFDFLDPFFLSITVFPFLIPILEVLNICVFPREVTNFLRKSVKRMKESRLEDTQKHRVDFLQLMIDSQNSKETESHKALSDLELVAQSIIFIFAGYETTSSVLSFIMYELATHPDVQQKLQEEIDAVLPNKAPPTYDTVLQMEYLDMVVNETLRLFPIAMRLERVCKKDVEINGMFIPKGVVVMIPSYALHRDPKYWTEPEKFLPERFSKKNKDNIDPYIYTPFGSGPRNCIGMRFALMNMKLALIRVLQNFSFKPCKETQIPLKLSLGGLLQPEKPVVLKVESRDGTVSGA

[5] = Total blood clearance in Beagle dog at 1 mg/kg/hr, iv measured upto 28 hrs by LC-MS/MS analysis relative to hepatic blood flow; assay type: ADME, organism-based, Canis lupus familiaris; conditions: in vivo
[6] = dog, hepatocytes, 2 h, 0.5 µM
[7] = Cmax in Beagle dog at 5 mg/kg, po measured upto 24 hrs by HPLC-MS/MS analysis; assay type: ADME, organism-based, Canis lupus familiaris; parameters: route oral, dose 5 mg/kg, time <=24; conditions: in vivo; in short: as §1
[8] = Cmax in Wistar Han rat at 1 mg/kg, po measured upto 24 hrs by HPLC-MS/MS analysis; assay type: ADME, organism-based; parameters: route oral, dose 1 mg/kg, time <=24; conditions: in vivo; in short: as §1
[9] = Oral bioavailability in CD1 mouse at 3 mg/kg measured upto 8 hrs by LC-MS/MS analysis; assay type: ADME, organism-based; conditions: in vivo
In short: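 Naive male CD1 mice (n = 3) given 3 mg/kg by oral gavage as suspension in 1% (w/v) methylcellulose 400, 0.6 mg/mL. Tail-vein blood to 8 h plus terminal cardiac sample at 12 h; LC-MS/MS, LLQ 5 ng/mL.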

[10] = Unbound fraction in Balb/C mouse blood at 100 to 1000 ng/ml by LC-MS/MS-based rapid equilibrium dialysis method; assay type: ADME, tissue-based; conditions: dose 100-1000 ng/ml
In short: (§2)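 Whole blood (male Balb/C mouse, male Wistar Han rat, male Beagle dog; human from one unmedicated donor) spiked to nominal 100 and 1000 ng/mL; 10 min at 37 °C, then rapid equilibrium dialysis against PBS 4 h at 37 °C, 100 rpm. Matrix-matched acetonitrile extraction, LC-MS/MS; mean of n = 6.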

[11] = AUC(0 to t) in Wistar Han rat at 1 mg/kg, po measured upto 24 hrs by HPLC-MS/MS analysis; assay type: ADME, organism-based; parameters: route oral, dose 1 mg/kg, time <=24; conditions: in vivo; in short: as §1
[12] = Total blood clearance in CD1 mouse at 1 mg/kg/hr, iv measured upto 24 hrs by LC-MS/MS analysis relative to hepatic blood flow; assay type: ADME, organism-based; conditions: in vivo
In short: (§3)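 Surgically cannulated male CD1 mice (n = 3), 1 h iv infusion via jugular vein at 1 mg/kg/h (0.2 mg/mL in 2% DMSO/98% 10% Kleptose HPB in saline, 5 mL/kg/h). Tail-vein blood to 24 h plus terminal cardiac sample at 26 h; LC-MS/MS, LLQ 5 ng/mL. Mean ± SD.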

[13] = Half life in Wistar Han rat at 1 mg/kg/hr, iv measured upto 26 hrs by LC-MS/MS analysis; assay type: ADME, organism-based; conditions: in vivo
[14] = Volume of distribution at steady state in CD1 mouse at 1 mg/kg/hr, iv measured upto 24 hrs by LC-MS/MS analysis; assay type: ADME, organism-based; conditions: in vivo, read-out: Vdss; in short: as §3
[15] = Half life in CD1 mouse at 1 mg/kg/hr, iv measured upto 24 hrs by LC-MS/MS analysis; assay type: ADME, organism-based; conditions: in vivo; in short: as §3
[16] = Volume of distribution at steady state in Wistar Han rat at 1 mg/kg/hr, iv measured upto 26 hrs by LC-MS/MS analysis; assay type: ADME, organism-based; conditions: in vivo, read-out: Vdss
[17] = target: Bromodomain-containing protein 4 (Homo sapiens, UniProt O60885, Y390A); assay: Displacement of Alexa Fluor 647 labelled ligand from recombinant human N-terminal 6His-tagged BRD4-BD1 Y390A mutant (1 to 477 residue) expressed in Escherichia coli incubated for 30 mins by TR-FRET assay
[18] = target: T1, Cytochrome P450 3A4; assay: Inhibition of recombinant human CYP3A4 expressed in Escherichia coli using VR as probe substrate incubated for 15 to 60 mins by fluorometric assay; assay type: ADME
In short: (§4)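 Recombinant human CYPs coexpressed with NADPH reductase in E. coli bactosomes (0.1 mg protein/mL); profluorescent substrates ER (1A2), BMC (2C19), MMC (2D6), VividGreen or VividRed (3A4).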

[19] = Oral bioavailability in Beagle dog at 3 mg/kg measured upto 24 hrs by HPLC-MS/MS analysis; conditions: in vivo
[20] = Unbound fraction in Wistar Han rat blood at 100 to 1000 ng/ml by LC-MS/MS-based rapid equilibrium dialysis method; assay type: ADME, tissue-based; conditions: dose 100-1000 ng/ml; in short: as §2
[21] = Metabolic stability in mouse hepatocytes assessed as intrinsic clearance per g liver tissue at 0.5 uM measured upto 120 mins by LC-MS/MS analysis; assay type: ADME, cell-based, Hepatocyte; conditions: 2 h
In short: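 Cryopreserved mouse hepatocytes at 0.7 million cells/mL in Williams Medium E, compound 0.5 μM final (also repeated at 0.05 μM), 37 °C. […] No-cell and no-compound controls.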

[22] = Unbound fraction in Beagle dog blood at 100 to 1000 ng/ml by LC-MS/MS-based rapid equilibrium dialysis method; assay type: ADME, tissue-based, Canis lupus familiaris; conditions: dose 100-1000 ng/ml; in short: as §2
[23] = target: T2, Cytochrome P450 1A2 (Homo sapiens, UniProt P05177); assay: Inhibition of recombinant human CYP1A2 expressed in Escherichia coli using ER as probe substrate incubated for 15 to 60 mins by fluorometric assay; assay type: ADME; in short: as §4
T2 sequence (P05177 whole entry): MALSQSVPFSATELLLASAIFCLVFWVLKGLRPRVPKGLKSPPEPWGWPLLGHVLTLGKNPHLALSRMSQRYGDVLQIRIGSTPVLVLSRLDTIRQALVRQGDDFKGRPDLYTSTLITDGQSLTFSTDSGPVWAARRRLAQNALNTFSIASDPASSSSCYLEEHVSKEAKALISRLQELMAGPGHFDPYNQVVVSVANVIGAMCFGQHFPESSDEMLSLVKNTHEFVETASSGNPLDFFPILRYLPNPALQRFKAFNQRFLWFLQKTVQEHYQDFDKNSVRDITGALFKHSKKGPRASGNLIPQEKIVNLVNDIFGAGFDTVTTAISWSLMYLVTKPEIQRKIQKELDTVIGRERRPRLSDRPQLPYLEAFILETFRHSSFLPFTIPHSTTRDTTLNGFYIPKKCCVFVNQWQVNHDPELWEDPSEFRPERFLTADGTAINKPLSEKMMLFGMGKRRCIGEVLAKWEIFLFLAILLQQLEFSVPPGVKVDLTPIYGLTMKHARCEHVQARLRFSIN

[24] = Clearance in Wistar Han rat blood at 1 mg/kg/hr, iv measured upto 26 hrs by LC-MS/MS analysis; assay type: ADME, organism-based
[25] = Unbound fraction in human blood at 100 to 1000 ng/ml by LC-MS/MS-based rapid equilibrium dialysis method; assay type: ADME, tissue-based; conditions: dose 100-1000 ng/ml; in short: as §2
[26] = Clearance in CD1 mouse blood at 1.4 mg/kg/hr, iv measured upto 24 hrs by LC-MS/MS analysis

Sequence of Cytochrome P450 2C9 (P11712 whole entry): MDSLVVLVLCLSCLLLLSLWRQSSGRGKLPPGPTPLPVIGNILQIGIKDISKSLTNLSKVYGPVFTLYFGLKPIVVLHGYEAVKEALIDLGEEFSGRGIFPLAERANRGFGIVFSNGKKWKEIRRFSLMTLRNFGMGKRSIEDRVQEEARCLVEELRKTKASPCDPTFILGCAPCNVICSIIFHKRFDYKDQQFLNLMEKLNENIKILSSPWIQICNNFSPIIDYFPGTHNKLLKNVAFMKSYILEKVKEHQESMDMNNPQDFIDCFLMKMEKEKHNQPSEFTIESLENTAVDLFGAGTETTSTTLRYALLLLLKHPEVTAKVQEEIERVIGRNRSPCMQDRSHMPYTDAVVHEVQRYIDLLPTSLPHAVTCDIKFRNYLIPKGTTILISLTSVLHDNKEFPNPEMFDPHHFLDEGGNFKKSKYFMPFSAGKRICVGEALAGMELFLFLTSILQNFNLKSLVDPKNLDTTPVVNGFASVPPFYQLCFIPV

COC[C@@H](C)n1c(C2CCOCC2)nc2cnc3cc(-c4c(C)noc4C)c(OC)cc3c21
Papp [1]: 34.6 ×10⁻⁶ cm/s | IC50 [2]: > 50 µM | Tmax [3]: 0.75 h | IC50 [4]: 25.1 µM | CLH [5]: 68% | CLint [6]: 2.4 mL/min/g liver | Cmax [7]: 177 ng/mL | Cmax [8]: 125 ng/mL | bioavailability [9]: 51% | fraction unbound [10]: 0.1 | AUC(0-t) at 24 h [11]: 467 ng·h/mL | CLH [12]: 19% | half-life [13]: 1.4 h | Vd [14]: 1.9 L/kg | half-life [15]: 1.2 h | Vd [16]: 2.2 L/kg | IC50 [17]: 0.0398 µM | IC50 [18]: > 50 µM | F [19]: 31% | fraction unbound [20]: 0.16 | CLint [21]: < 0.86 mL/min/g liver | fraction unbound [22]: 0.24 | IC50 [23]: > 50 µM | clearance [24]: 20 mL/min/kg | fraction unbound [25]: 0.17 | clearance [26]: 23 mL/min/kg
